Results reported in PMC11827156 (Malaria Journal, 2025).
Entries after “also recorded” stand apart in the source; their conditions may differ. Read-outs that look alike come from different tables or passages of the source. Blank lines part the entries; values can stand above or below the compound they belong to.

How the values were obtained:
P. falciparum = details: read-out: IC50, antimalarial activity; cited from earlier work
P. falciparum 3D7 [1] = assay type: cell-based, Plasmodium falciparum
[2] = tested on: Plasmodium falciparum 3D7; experiment: Drug effects on erythrocytic cycle phases in synchronized cultures; assay type: cell-based
Outline: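 Sorbitol-synchronized P. falciparum 3D7 at 1% parasitaemia and 2% haematocrit received test compound (150 nM), chloroquine (150 nM) or 0.1% DMSO at 0, 12 or 24 h post-synchronization. Samples were taken at 12, 24, 36 and 48 h and stained for 30 min in HEPES-buffered Hank's with 1 µM Hoechst and […] thiazole orange. Flow cytometry gated rings, trophozoites and schizonts on DNA/RNA signal. Data are mean ± SD from one triplicate experiment.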

[3] = tested on: knockout parasites (PfSR25−); details: cited from earlier work
[4] = Cytotoxicity of the compounds in HEK293 cells; assay type: cell-based, human; details: human, HEK293 cells
Outline: (§1)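 HEK293 cells (passages 7–12, grown in DMEM with 10% FBS and penicillin/streptomycin at 37 °C, 5% CO₂) were trypsinized and seeded at 10^4 cells/well. They were exposed to test compound or DMSO vehicle for 72 h. MTT (5 mg/mL reagent) was then added for 3 h, and the formazan was dissolved in DMSO. Absorbance was read at 570 nm and dose–response curves were fitted. Each condition was run in triplicate in 3 independent experiments.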

HEK293 cells = experiment: Cytotoxicity of the compounds in HEK293 cells; assay type: cell-based, human; details: MTT, 72 h, 0.0019–2 µM; for CC50: read-out: CC50 nM HEK293
Outline: as §1

[5] = target: P. falciparum PfSR25− (serpentine receptor 25 knockout strain); experiment: Comparative IC50 screening, 3D7 versus serpentine receptor 25 knockout strain; assay type: cell-based, Plasmodium falciparum; details: 72 h, 0.0019–2 µM, Student's t test
Outline: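 Asynchronous 3D7 and PfSR25− cultures (37 °C, 90% N2/5% O2/5% CO2) at 0.3% parasitaemia and 2% haematocrit were exposed for 72 h to eleven final concentrations. Controls were 0.13% DMSO and chloroquine 0.2441–250 nM. Cells were stained with SYBR Green-I (1:10,000) plus MitoTracker Deep Red (50 nM) for 20 min at 37 °C and read by flow cytometry. Survival was taken relative to DMSO, in triplicate over three experiments. IC50 ± SEM came from dose–response curves.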

[6] = tested on: P. falciparum gametocytes; details: read-out: IC50 against P. falciparum gametocytes; cited from earlier work
P. falciparum 3D7 [7] = assay type: cell-based, Plasmodium falciparum; details: 2.5 nM compound alone, 48 h
P. falciparum 3D7 [8] = experiment: Competition of TCAMS compounds; assay type: cell-based, Plasmodium falciparum; details: 48 h
Outline: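 Asynchronous P. falciparum 3D7 cultures (1% parasitaemia, 2% haematocrit) were given 2.5 nM test compound with or without 250 nM serotonin or 100 nM melatonin. Incubation was 48 h at 37 °C under mixed gas, with a DMSO solvent control. Cells were stained with SYBR Green-I (1:10,000) and MitoTracker Deep Red (50 nM) for 20 min at 37 °C, then parasitaemia was read by flow cytometry. Survival is relative to solvent; triplicate, 3 independent experiments.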

P. falciparum Dd2 = details: 2 µM; cited from earlier work
P. falciparum 3D7 [9] = details: cited from earlier work
[10] = Plasmodium falciparum, 3D7, 72 h, read-out: IC50 (nM) 3D7, Table 1, asynchronous culture, 72 h, 0.0019–2 µM, ± standard error of the mean
[11] = read-out: IC50 (nM) 3D7, Table 1, asynchronous culture, 72 h, 0.0019–2 µM, ± standard error of the mean

Compound: CCCN(CCC)C1CCc2cccc(O)c2C1 (stereo not drawn) [8-OH-DPAT, 8-hydroxy-N-(di-n-propyl)-aminotetralin]
- IC50 (P. falciparum): 400 nM

- IC50 (P. falciparum 3D7 [1]; [10]): 11.3 ± 0.7 nM
Compound: CCN(CC)CCCC(C)Nc1ccnc2cc(Cl)ccc12 (stereo not drawn) [Chloroquine, reference compound]
- ring phase parasites at the 36 h time point ([2]; 150 nM added 12 h after synchronization, % parasitaemia, n = 3): 0.30 ± 0.17%
- parasitaemia at the 36 h time point ([2]; 150 nM added 12 h after synchronization, n = 3): 1.55 ± 0.87%
- parasites developed into schizonts at the 24 h time point ([2]; added at 0 h, control 18%): less than 0.5%
- parasitaemia of knockout parasites (PfSR25−) versus wild-type (3D7) ([3]; exposure for 24 h): significantly reduced parasitaemia compared with that of wild-type parasites (3D7)

- IC50 (P. falciparum 3D7 [1]; [10]): 91.1 ± 18.4 nM
- IC50 (P. falciparum 3D7 [1]; Plasmodium falciparum, 3D7, read-out: IC50 nM 3D7, Table 2): 91.1 nM
Compound: CN(CCCNCc1cccc2ccccc12)CCCNCc1cccc2ccccc12.Cl [TCMDC-137905, Cl.CN(CCCNCc1cccc2ccccc12)CCCNCc1cccc2ccccc12]
- CC50 at 72 h [4]: 5550 nM
- cytotoxic activity in HEK293 cells (HEK293 cells): exhibited cytotoxic activity in HEK293 cells
- difference of IC50 between 3D7 and PfSR25− [5]: none of the compounds tested were significantly different between the two strains
- IC50 [6]: 230 nM

Compound: CCOc1cc(CC)ccc1C1CCN(CCCCNC(=O)c2ccc(NC(=O)c3ccc(Cl)cc3)cc2)CC1.Cl [TCMDC-138317, Cl.CCOc1cc(CC)ccc1C1CCN(CCCCNC(= O)c2ccc(NC(= O)c3ccc(Cl)cc3)cc2)CC1]
- IC50 (P. falciparum 3D7 [1]; read-out: IC50 nM 3D7, Table 2): 80.8 nM
- IC50 (P. falciparum 3D7 [1]; [11]): 80.8 ± 25.9 nM
- cytotoxic activity in HEK293 cells (HEK293 cells): exhibited cytotoxic activity in HEK293 cells; also recorded: toxic to mammalian HEK293 cells
- CC50 (HEK293 cells): 16.6 nM

Compound: O=C(/C=C/c1ccc(Cl)c(Cl)c1)N1CCC(CN2CCC(c3c[nH]c4cc(C(F)(F)F)ccc34)CC2)CC1 [TCMDC-139860, FC(F)(F)c1ccc2c(c[nH]c2c1)C1CCN(CC2CCN(CC2)C(= O)\C = C\c2ccc(Cl)c(Cl)c2)CC1]
- IC50 (P. falciparum 3D7 [1]; [11]): 65.1 ± 11.6 nM
- effect on parasitaemia compared with the control (P. falciparum 3D7 [7]): induced a significant increase in parasitaemia
- effect on the increase in parasitaemia promoted by melatonin (P. falciparum 3D7 [8]; 2.5 nM compound with 100 nM melatonin): able to inhibit the increase in parasitaemia partially
- effect on the increase in parasitaemia promoted by serotonin (P. falciparum 3D7 [8]; 2.5 nM compound with 250 nM serotonin): partially inhibited the increase in parasitaemia promoted by serotonin
- difference of IC50 between 3D7 and PfSR25− [5]: none of the compounds tested were significantly different between the two strains
- inhibition of parasite development, strain Dd2 (P. falciparum Dd2): ≤ 50%

Compound: CC(Cc1ccc(NC(=O)c2ccc(CNCCc3ccccc3)cc2)cc1)NCCc1cccc(Cl)c1.Cl (stereo not drawn) [TCMDC-139867, Cl.CC(Cc1ccc(NC(= O)c2ccc(CNCCc3ccccc3)cc2)cc1)NCCc1cccc(Cl)c1]
- IC50 (P. falciparum 3D7 [1]; read-out: IC50 nM 3D7, Table 2): 57.4 nM
- IC50 (P. falciparum 3D7 [1]; [11]): 57.4 ± 12.2 nM
- cytotoxic activity in HEK293 cells (HEK293 cells): exhibited cytotoxic activity in HEK293 cells
- CC50 (HEK293 cells): 1280 nM
- difference of IC50 between 3D7 and PfSR25− [5]: none of the compounds tested were significantly different between the two strains

Compound: CCCCN(CCCC)CC(O)c1cc(Cl)cc2c1-c1ccc(Cl)cc1/C2=C/c1ccc(Cl)cc1 (stereo not drawn) [lumefantrine]
- susceptibility of PfSR25− [3]: increased susceptibility

Compound: Clc1ccc2c(N3CCN(CCCN4CCN(c5ccnc6cc(Cl)ccc56)CC4)CC3)ccnc2c1 [piperaquine]
- susceptibility of PfSR25− [3]: increased susceptibility

Compound: Melatotosil
- action on melatonin in the cell cycle of P. falciparum 3D7 (P. falciparum 3D7 [9]): blocks the action of melatonin in the cell cycle of P. falciparum 3D7
